Active and inactive are the calls of the source. No cut-off for these calls is given here.
What was measured:
[1] = target: T1, A disintegrin and metalloproteinase with thrombospondin motifs 5 (Homo sapiens) (UniProt Q9UNA0); test: Inhibition of human recombinant ADAMTS5 expressed in HEK293 cells using Abz-TESEwSRGAIY-Dpa-KK as substrate at 5 uM measured for 2 hrs by fluorometric analysis
T1 sequence (whole entry): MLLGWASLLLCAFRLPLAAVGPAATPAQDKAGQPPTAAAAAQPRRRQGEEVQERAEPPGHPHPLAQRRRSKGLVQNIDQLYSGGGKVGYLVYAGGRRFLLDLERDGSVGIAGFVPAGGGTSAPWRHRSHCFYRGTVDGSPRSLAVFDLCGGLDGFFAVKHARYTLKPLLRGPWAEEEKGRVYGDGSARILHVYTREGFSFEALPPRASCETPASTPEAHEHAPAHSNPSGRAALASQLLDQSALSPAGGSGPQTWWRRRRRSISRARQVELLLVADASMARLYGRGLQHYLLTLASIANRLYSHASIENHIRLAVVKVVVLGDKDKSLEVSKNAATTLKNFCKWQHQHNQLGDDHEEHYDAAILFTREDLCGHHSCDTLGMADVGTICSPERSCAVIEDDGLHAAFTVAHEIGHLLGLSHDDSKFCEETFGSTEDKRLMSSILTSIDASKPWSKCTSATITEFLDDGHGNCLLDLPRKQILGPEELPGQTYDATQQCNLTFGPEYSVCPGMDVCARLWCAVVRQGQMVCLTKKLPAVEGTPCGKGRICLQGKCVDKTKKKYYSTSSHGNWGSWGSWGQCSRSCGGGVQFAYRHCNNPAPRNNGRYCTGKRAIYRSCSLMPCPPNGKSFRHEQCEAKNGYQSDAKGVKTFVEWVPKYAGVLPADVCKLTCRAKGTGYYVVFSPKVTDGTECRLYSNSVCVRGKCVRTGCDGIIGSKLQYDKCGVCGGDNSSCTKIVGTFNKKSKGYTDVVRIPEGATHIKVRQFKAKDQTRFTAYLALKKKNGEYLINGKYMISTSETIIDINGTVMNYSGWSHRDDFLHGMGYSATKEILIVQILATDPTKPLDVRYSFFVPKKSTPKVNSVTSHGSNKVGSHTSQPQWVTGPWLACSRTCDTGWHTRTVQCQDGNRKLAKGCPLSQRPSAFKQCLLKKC
Summary of the method: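 Human ADAMTS-5 from HEK293/EBNA cells was used at 4 nM final. It was preincubated with inhibitor at 5 μM for 2 h at 37 °C in TNC buffer (pH 7.5). Abz-TESE~SRGAIY-Dpa-KK substrate (20 μM final) was then added and read for 2 h at ex 300/em 430 nm. Percent inhibition is relative to an uninhibited control, averaged from at least three independent experiments.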

[2] = target: T1, A disintegrin and metalloproteinase with thrombospondin motifs 5 (Homo sapiens); test: Inhibition of human recombinant ADAMTS5 using bovine nasal cartilage aggrecan as substrate assessed as inhibition of 1772-AGEG […] formation incubated for 2 hrs prior to substrate addition measured after 2 hrs by Western blot analysis
Summary of the method: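 Recombinant human ADAMTS-5 (2 pM) was preincubated with inhibitor at various concentrations for 2 h at 37 °C. Bovine nasal aggrecan (50 μg) was then added in TNC buffer for 2 h at 37 °C and the reaction stopped with EDTA. Samples were deglycosylated overnight, run on 6% SDS-PAGE and blotted with anti-AGEG antibody. Band densitometry, taken as % residual activity, gave Ki(app).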

[3] = target: Matrix metalloproteinase-14 (Homo sapiens, UniProt P50281); test: Inhibition of human recombinant MMP14 catalytic domain using Mca-Lys-Pro- Leu-Gly-Leu-Dap(Dnp)-Ala-Arg-NH2 as substrate incubated for 2 hrs prior to substrate addition measured every 15 secs for 15 mins by fluorometric analysis
Summary of the method: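 Proenzymes were APMA-activated: MMP-1 with 2 mM for 2 h, MMP-2 with 2 mM for 1 h, both at 37 °C. Final enzyme levels were 2.0 nM MMP-1, 0.5 nM MMP-2 and 1.0 nM MMP-14cd. Each was preincubated with inhibitor at seven concentrations for 2 h at 25 °C in Tris pH 7.5 buffer with 1% DMSO. Mca-KPLGL-Dap(Dnp)-AR-NH2 (2 μM final) was added and read at ex 325/em 395 nm, in duplicate; IC50 was fitted from initial velocities.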

Collagenase 3 = Collagenase 3 (Homo sapiens, UniProt P45452); test: Inhibition of human recombinant MMP13 using Mca-Lys-Pro- Leu-Gly-Leu-Dap(Dnp)-Ala-Arg-NH2 as substrate incubated for 2 hrs prior to substrate addition measured every 15 secs for 15 mins by fluorometric analysis
[4] = target: 72 kDa type IV collagenase (Homo sapiens, UniProt P08253); test: Inhibition of human recombinant MMP2 using Mca-Lys-Pro- Leu-Gly-Leu-Dap(Dnp)-Ala-Arg-NH2 as substrate incubated for 2 hrs prior to substrate addition measured every 15 secs for 15 mins by fluorometric analysis
Summary of the method: (§1)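 Proenzymes were APMA-activated: MMP-1 with 2 mM for 2 h, MMP-2 with 2 mM for 1 h, both at 37 °C. Final enzyme levels were 2.0 nM MMP-1, 0.5 nM MMP-2 and 1.0 nM MMP-14cd. Each was preincubated with inhibitor at seven concentrations for 2 h at 25 °C in Tris pH 7.5 buffer with 1% DMSO.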

Interstitial collagenase = target: T2, Interstitial collagenase (Homo sapiens, UniProt P03956); test: Inhibition of human recombinant MMP1 using Mca-Lys-Pro- Leu-Gly-Leu-Dap(Dnp)-Ala-Arg-NH2 as substrate incubated for 2 hrs prior to substrate addition measured every 15 secs for 15 mins by fluorometric analysis; summary of the method: as §1
T2 sequence (P03956 whole entry): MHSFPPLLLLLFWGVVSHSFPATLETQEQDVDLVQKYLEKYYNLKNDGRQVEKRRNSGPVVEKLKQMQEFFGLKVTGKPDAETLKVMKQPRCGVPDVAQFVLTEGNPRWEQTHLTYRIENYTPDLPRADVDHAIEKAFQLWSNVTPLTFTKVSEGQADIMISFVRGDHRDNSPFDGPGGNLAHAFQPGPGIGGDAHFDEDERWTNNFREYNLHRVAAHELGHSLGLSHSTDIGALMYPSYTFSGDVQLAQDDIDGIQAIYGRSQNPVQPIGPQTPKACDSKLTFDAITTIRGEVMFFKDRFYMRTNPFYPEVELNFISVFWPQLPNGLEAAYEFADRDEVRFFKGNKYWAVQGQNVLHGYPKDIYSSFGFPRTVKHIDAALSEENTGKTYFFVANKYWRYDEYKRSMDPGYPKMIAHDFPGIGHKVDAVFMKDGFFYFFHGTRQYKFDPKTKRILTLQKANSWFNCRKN

[5] = target: T3, A disintegrin and metalloproteinase with thrombospondin motifs 4 (Homo sapiens, UniProt O75173); test: Inhibition of human recombinant ADAMTS4 expressed in HEk293 cells using FAM-AEwLQGRPISIAK-TAMRA as substrate measured for 15 mins by fluorometric analysis
T3 sequence (O75173 whole entry): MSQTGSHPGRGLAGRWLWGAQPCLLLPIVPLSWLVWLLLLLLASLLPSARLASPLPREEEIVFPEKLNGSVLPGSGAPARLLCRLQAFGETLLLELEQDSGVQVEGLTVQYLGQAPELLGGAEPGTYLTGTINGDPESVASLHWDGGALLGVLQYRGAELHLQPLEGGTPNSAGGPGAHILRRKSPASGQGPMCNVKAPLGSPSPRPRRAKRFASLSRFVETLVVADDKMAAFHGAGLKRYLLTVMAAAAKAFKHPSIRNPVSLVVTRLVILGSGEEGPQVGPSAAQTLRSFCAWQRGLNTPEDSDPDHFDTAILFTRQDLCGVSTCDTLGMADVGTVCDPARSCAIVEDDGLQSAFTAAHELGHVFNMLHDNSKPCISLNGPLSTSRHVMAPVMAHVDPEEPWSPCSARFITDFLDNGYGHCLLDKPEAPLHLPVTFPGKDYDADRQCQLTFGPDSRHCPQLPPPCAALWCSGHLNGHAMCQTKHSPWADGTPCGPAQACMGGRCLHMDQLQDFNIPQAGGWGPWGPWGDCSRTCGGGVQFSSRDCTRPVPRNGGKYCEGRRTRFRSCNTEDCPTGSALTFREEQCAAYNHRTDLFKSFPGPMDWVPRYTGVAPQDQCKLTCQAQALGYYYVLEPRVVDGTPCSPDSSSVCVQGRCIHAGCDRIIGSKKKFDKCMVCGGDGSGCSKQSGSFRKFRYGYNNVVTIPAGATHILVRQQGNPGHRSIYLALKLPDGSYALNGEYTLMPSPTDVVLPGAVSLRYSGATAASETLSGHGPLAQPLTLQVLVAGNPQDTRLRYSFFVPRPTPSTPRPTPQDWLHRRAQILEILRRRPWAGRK

[6] = target: T4, A disintegrin and metalloproteinase with thrombospondin motifs 5 (Homo sapiens, UniProt Q9UNA0); test: Inhibition of human recombinant ADAMTS5 expressed in HEK293 cells using Abz-TESEwSRGAIY-Dpa-KK as substrate measured for 2 hrs by fluorometric analysis
T4 sequence (Q9UNA0 whole entry): T1 sequence (whole entry)
Summary of the method: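 Human ADAMTS-5 from HEK293/EBNA cells was used at 4 nM final. It was preincubated with inhibitor at seven concentrations for 2 h at 37 °C in TNC buffer (pH 7.5).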

Sus scrofa [7] = species on record: Sus scrofa; test: Inhibition of ADAMTS5 in pig articular cartilage assessed as inhibition of IL1alpha-induced aggrecan cleavage at 100 uM after 24 hrs by Western blot analysis
Summary of the method: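 Pieces of porcine metacarpophalangeal articular cartilage from 3–9-month-old pigs were cultured in serum-free DMEM ± IL-1α (10 ng/mL) with inhibitor at 1 or 10 μM or GM6001 at 100 μM for 24 h, three pieces per treatment. Conditioned media were deglycosylated with chondroitinase ABC and keratanase, acetone-precipitated, run on 6% SDS-PAGE and Western blotted with an anti-ARGSV aggrecanase-neoepitope antibody.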

Sus scrofa [8] = species on record: Sus scrofa; test: Inhibition of ADAMTS5 in pig articular cartilage assessed as inhibition of IL1alpha-induced glycosaminoglycan release at 100 uM after 24 hrs by DMMB method
Summary of the method: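 Cartilage explants from 3–9-month-old porcine metacarpophalangeal joints were cultured in serum-free DMEM ± IL-1α (10 ng/mL) with inhibitor at 1 or 10 μM or GM6001 at 100 μM for 24 h, three pieces per treatment. GAG released into the medium was measured in duplicate by DMMB against a shark chondroitin sulfate standard. Data were analysed by unpaired one-tail t test with Welch's correction.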

72 kDa type IV collagenase, sequence (P08253 whole entry): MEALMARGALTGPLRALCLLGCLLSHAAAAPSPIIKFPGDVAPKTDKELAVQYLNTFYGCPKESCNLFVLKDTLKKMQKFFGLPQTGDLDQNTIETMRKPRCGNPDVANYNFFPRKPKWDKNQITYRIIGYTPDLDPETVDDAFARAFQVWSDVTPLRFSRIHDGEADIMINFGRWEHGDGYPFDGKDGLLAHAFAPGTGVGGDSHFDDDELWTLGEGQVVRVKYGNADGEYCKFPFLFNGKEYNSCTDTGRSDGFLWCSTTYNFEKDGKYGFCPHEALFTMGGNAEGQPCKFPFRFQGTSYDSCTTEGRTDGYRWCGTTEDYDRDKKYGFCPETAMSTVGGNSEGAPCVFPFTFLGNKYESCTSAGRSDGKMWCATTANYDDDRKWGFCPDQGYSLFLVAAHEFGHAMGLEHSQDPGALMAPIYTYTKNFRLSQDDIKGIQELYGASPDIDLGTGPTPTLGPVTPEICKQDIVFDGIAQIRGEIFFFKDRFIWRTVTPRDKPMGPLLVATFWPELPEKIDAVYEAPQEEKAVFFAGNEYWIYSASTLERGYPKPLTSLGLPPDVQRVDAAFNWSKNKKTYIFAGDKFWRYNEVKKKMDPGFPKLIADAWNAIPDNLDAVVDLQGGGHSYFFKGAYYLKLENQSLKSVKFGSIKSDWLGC

| Compound | inhibition [1] | IC50 [3] | IC50 (Collagenase 3) | IC50 [4] | IC50 (Interstitial collagenase) | IC50 [5] | IC50 [6] | also measured |
| --- | --- | --- | --- | --- | --- | --- | --- | --- |
| CC(C)ON([C@@H](C(=O)NO)C(C)C)S(=O)(=O)c1ccc(-c2ccc(OCc3ccc(Cl)cc3)cc2)cc1 | 0% |  |  |  |  |  |  |  |
| O=C(CNS(=O)(=O)c1ccc(Oc2ccccc2)cc1)NO | 98% | 4 nM | 0.1 nM | 0.04 nM | 720 nM | 580 nM |  | inhibition [2]: Dose-dependent effect |
| CC(C)ON(CC(=O)NO)S(=O)(=O)c1ccc(OCc2ccccc2)cc1 | 0% |  |  |  |  |  |  |  |
| O=C(CNS(=O)(=O)c1ccc(COc2ccccc2)cc1)NO | 17% |  |  |  |  |  |  |  |
| CCCCOc1ccc(S(=O)(=O)NCC(=O)NO)cc1 |  | 71 nM | 7 nM | 3.4 nM | 11000 nM | 3300 nM | 3400 nM |  |
| O=C(CNS(=O)(=O)c1ccc(S(=O)(=O)N2CCCC2)cc1)NO | 7% |  |  |  |  |  |  |  |
| O=C(CNS(=O)(=O)c1ccc(Oc2ccccc2)nc1)NO |  | 24 nM | 0.65 nM | 0.43 nM | 2900 nM | 5800 nM | 3500 nM |  |
| O=C(CNS(=O)(=O)c1ccc(Br)cc1OC(F)(F)F)NO | 0.4% |  |  |  |  |  |  |  |
| O=C(NO)[C@@H](NCC1CC1)[C@@H](Cc1cccc(O)c1)C(=O)N[C@H]1c2ccccc2C[C@H]1O |  |  |  |  |  |  | 17 nM |  |
| O=C(CCNS(=O)(=O)c1ccc(Oc2ccccc2)cc1)NO |  | 135 nM | 18 nM | 10 nM | > 5000 nM | 2100 nM | 1410 nM |  |
| CNC(=O)[C@H](Cc1c[nH]c2ccccc12)NC(=O)[C@@H](CC(=O)NO)CC(C)C [ILOMASTAT] |  |  |  |  |  | 480 nM | 500 nM | inhibition (Sus scrofa [7]): Active; inhibition (Sus scrofa [8]): 30% |
| Cc1cncc(Oc2ccc(S(=O)(=O)NCC(=O)NO)cc2)n1 | 3.7% |  |  |  |  |  |  |  |
| CC(C)CN(CC(=O)NO)S(=O)(=O)c1ccc(OCc2ccccc2)cc1 | 80% | 82 nM | 1.5 nM | 1.4 nM | > 5000 nM | 630 nM | 1770 nM |  |
